# Source: ChEMBL document CHEMBL1142628, “Antineoplastic agents 430. Isolation and structure of cribrostatins 3, 4, and 5 from the republic of maldives cribrochalina species” (2000)
# Calls of active or inactive are those of the source. The calls are words filed in the database; no cut-off is given here.
# How the values were obtained:
# [1] = tested on: BXPC-3; assay: Growth inhibition of human BXPC3 cells; format: functional
# [2] = tested on: SK-N-SH; assay: Growth inhibition of human SK-N-SH cells; format: functional
# [3] = tested on: OVCAR-3; assay: Growth inhibition of human OVCAR-3 cells; format: functional
# Method in brief: (§1)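 NCI 60-cell-line screen run by the standard NCI protocol. Each test agent ran in quadruplicate, with a top concentration of 10^-5 M and five log-spaced dilutions. GI50 values were averaged and reported as negative log GI50.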
# [4] = tested on: SF-295; assay: (§2) Growth inhibition of human SF295 cells; format: functional
# Method in brief: (§3)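 NCI human tumor cell line panel screen run to the standard NCI protocol. Each compound tested in quadruplicate with a top concentration of 10^-5 M and five log-spaced dilutions. GI50 values were averaged across replicates and reported as negative log GI50.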
# [5] = tested on: SW-1736; assay: Growth inhibition of human SW1736 cells; format: functional
# [6] = tested on: NCI-H460; assay: (§4) Growth inhibition of human NCI-H460 cells; format: functional; method in brief: as §1
# [7] = tested on: KM-20L2; assay: Growth inhibition of human KM20L2 cells; format: functional
# [8] = tested on: FaDu; assay: Growth inhibition of human FaDu cells; format: functional
# [9] = tested on: DU-145; assay: Growth inhibition of human DU145 cells; format: functional; method in brief: as §1
# [10] = tested on: P388; assay: Growth inhibition of mouse P388 cells; format: functional
# [11] = tested on: Candida albicans; assay: Antifungal activity against Candida albicans ATCC 90028 at 100 ug/disk by disk diffusion method; format: functional, organism-based
# [12] = tested on: Cryptococcus neoformans; assay: Antifungal activity against Cryptococcus neoformans ATCC 90112 at 100 ug/disk by disk diffusion method; format: functional, organism-based
# [13] = tested on: Micrococcus luteus; assay: Antibacterial activity against Micrococcus luteus Presque Isle 456 at 100 ug/disk by disk diffusion method; format: functional, organism-based
# [14] = tested on: Staphylococcus aureus; assay: Antibacterial activity against Staphylococcus aureus ATCC 29213 at 100 ug/disk by disk diffusion method; format: functional, organism-based
# [15] = tested on: Enterococcus faecalis; assay: Antibacterial activity against Enterococcus faecalis ATCC 29212 at 100 ug/disk by disk diffusion method; format: functional, organism-based
# [16] = tested on: Bacillus subtilis; assay: Antibacterial activity against Bacillus subtilis Presque Isle 620 by disk diffusion method; format: functional
# [17] = tested on: Streptococcus pneumoniae; assay: Antibacterial activity against Streptococcus pneumoniae ATCC 6303 by disk diffusion method; format: functional
# [18] = tested on: Streptococcus pneumoniae; assay: Antibacterial activity against penicillin-resistant Streptococcus pneumoniae isolate by disk diffusion method; format: functional
# [19] = tested on: Streptococcus pneumoniae; assay: Antibacterial activity against invasive Streptococcus pneumoniae isolate at 100 ug/disk by disk diffusion method; format: functional, organism-based
# [20] = tested on: Streptococcus sp. 'group A'; assay: Antibacterial activity against group A Streptococcus isolate by disk diffusion method; format: functional
# [21] = tested on: Stenotrophomonas maltophilia; assay: Antibacterial activity against Stenotrophomonas maltophilia ATCC 13637 at 100 ug/disk by disk diffusion method; format: functional, organism-based
# [22] = tested on: Escherichia coli; assay: Antibacterial activity against Escherichia coli ATCC 25922 at 100 ug/disk by disk diffusion method; format: functional, organism-based
# [23] = tested on: Enterobacter cloacae; assay: Antibacterial activity against Enterobacter cloacae ATCC 13047 at 100 ug/disk by disk diffusion method; format: functional, organism-based
# [24] = tested on: Neisseria gonorrhoeae; assay: Antibacterial activity against Neisseria gonorrhoeae ATCC 49226 by disk diffusion method; format: functional
# [25] = tested on: Neisseria gonorrhoeae; assay: Antibacterial activity against penicillin-resistant Neisseria gonorrhoeae isolate by disk diffusion method; format: functional
# [26] = tested on: CCRF-CEM; assay: Growth inhibition of human CCRF-CEM cells; format: functional; method in brief: as §1
# [27] = Growth inhibition of human HL60(TB) cells; format: functional, HL-60(TB); details: HL-60
# Method in brief: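 NCI human tumour cell-line panel screen run by the standard NCI protocol. Each compound was tested in quadruplicate, with an upper concentration limit of 10^-5 M and five log-spaced dilutions. GI50 values were averaged and reported as negative log GI50.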
# [28] = tested on: K562; assay: Growth inhibition of human K562 cells; format: functional; method in brief: as §1
# [29] = tested on: MOLT-4; assay: Growth inhibition of human MOLT4 cells; format: functional; method in brief: as §1
# [30] = tested on: RPMI-8226; assay: Growth inhibition of human RPMI8226 cells; format: functional; method in brief: as §1
# [31] = tested on: SR; assay: Growth inhibition of human SR cells; format: functional; method in brief: as §3
# [32] = tested on: A549; assay: Growth inhibition of human A549/ATCC cells; format: functional; method in brief: as §1
# [33] = tested on: HOP-62; assay: Growth inhibition of human HOP62 cells; format: functional; method in brief: as §1
# [34] = tested on: HOP-92; assay: Growth inhibition of human HOP92 cells; format: functional; method in brief: as §1
# [35] = tested on: NCI-H226; assay: Growth inhibition of human NCI-H226 cells; format: functional; method in brief: as §1
# [36] = tested on: NCI-H460; assay: as §4; format: functional; method in brief: as §1; remark: listed apart in the source
# [37] = tested on: NCI-H522; assay: Growth inhibition of human NCI-H522 cells; format: functional; method in brief: as §1
# [38] = tested on: COLO 205; assay: Growth inhibition of human COLO205 cells; format: functional; method in brief: as §1
# [39] = tested on: KM12; assay: Growth inhibition of human KM12 cells; format: functional; method in brief: as §1
# [40] = tested on: SW-620; assay: Growth inhibition of human SW620 cells; format: functional; method in brief: as §3
# [41] = tested on: SNB-75; assay: Growth inhibition of human SNB75 cells; format: functional; method in brief: as §3
# [42] = tested on: U-251; assay: Growth inhibition of human U251 cells; format: functional; method in brief: as §3
# [43] = tested on: LOX IMVI; assay: Growth inhibition of human LOX IMVI cells; format: functional; method in brief: as §1
# [44] = tested on: Malme-3M; assay: Growth inhibition of human MALME-3M cells; format: functional; method in brief: as §1
# [45] = tested on: SK-MEL-5; assay: Growth inhibition of human SK-MEL-5 cells; format: functional; method in brief: as §3
# [46] = tested on: UACC-62; assay: Growth inhibition of human UACC62 cells; format: functional; method in brief: as §3
# [47] = tested on: IGROV-1; assay: Growth inhibition of human IGROV1 cells; format: functional; method in brief: as §1
# [48] = tested on: OVCAR-4; assay: Growth inhibition of human OVCAR4 cells; format: functional; method in brief: as §1
# [49] = tested on: OVCAR-8; assay: Growth inhibition of human OVCAR8 cells; format: functional; method in brief: as §1
# [50] = tested on: 786-0; assay: Growth inhibition of human 786-0 cells; format: functional; method in brief: as §1
# [51] = tested on: ACHN; assay: Growth inhibition of human ACHN cells; format: functional; method in brief: as §1
# [52] = tested on: RXF 393; assay: Growth inhibition of human RXF393 cells; format: functional; method in brief: as §3
# [53] = tested on: SN12C; assay: Growth inhibition of human SN12C cells; format: functional; method in brief: as §3
# [54] = tested on: PC-3; assay: Growth inhibition of human PC3 cells; format: functional; method in brief: as §1
# [55] = tested on: MCF7; assay: Growth inhibition of human MCF7 cells; format: functional; method in brief: as §1
# [56] = tested on: MCF7; assay: Growth inhibition of human adriamycin-resistant MCF7 cells; format: functional; method in brief: as §3
# [57] = tested on: MDA-MB-231; assay: Growth inhibition of human MDA-MB-231/ATCC cells; format: functional; method in brief: as §1
# [58] = tested on: Hs-578T; assay: Growth inhibition of human HS578T cells; format: functional; method in brief: as §1
# [59] = tested on: MDA-MB-435; assay: Growth inhibition of human MDA-MB-435 cells; format: functional; method in brief: as §1
# [60] = tested on: MDA-N; assay: Growth inhibition of human MDA-N cells; format: functional; method in brief: as §1
# [61] = tested on: T47D; assay: Growth inhibition of human T47D cells; format: functional; method in brief: as §3
# [62] = tested on: SF-268; assay: Growth inhibition of human SF268 cells; format: functional; method in brief: as §3
# [63] = tested on: SF-295; assay: as §2; format: functional; method in brief: as §3; remark: listed apart in the source
# [64] = tested on: SF-539; assay: Growth inhibition of human SF539 cells; format: functional; method in brief: as §3
compound,measurement,setting,value
C/C=C(/C)C(=O)OC[C@H]1C2=C(C=C3[C@H]4c5c(O)c(OC)c(C)c(O)c5C(=O)[C@@H](C(=O)N31)N4C)C(=O)C(C)=C(OC)C2=O [CRIBROSTATIN 5],GI50,[1],5.6 µg/mL
same,GI50,[2],3.6 µg/mL
same,GI50,[3],2.2 µg/mL
same,EC50,[3]; read-out: ED50 (the source's name),2.2 µg/mL
same,GI50,[4],> 10 µg/mL
same,GI50,[5],> 10 µg/mL
same,GI50,[6],> 10 µg/mL
same,GI50,[7],> 10 µg/mL
same,GI50,[8],0.26 µg/mL
same,GI50,[9],> 10 µg/mL
same,GI50,[10],24.6 µg/mL
same,Activity,[11],inactive
same,Activity,[12],inactive
same,Activity,[13],inactive
same,Activity,[14],inactive
same,Activity,[15],inactive
same,MIC,[16],12.5 µg/disc
same,MIC,[17],6.25 µg/disc
same,MIC,[18],50 µg/disc
same,Activity,[19],inactive
same,MIC,[20],12.5 µg/disc
same,Activity,[21],inactive
same,Activity,[22],inactive
same,Activity,[23],inactive
same,MIC,[24],6.25 µg/disc
same,MIC,[25],1.56 µg/disc
same,GI50,[26],1.7 µM
same,GI50,[27],5.37 µM
same,GI50,[28],4.37 µM
same,GI50,[29],1.91 µM
same,GI50,[30],6.17 µM
same,GI50,[31],3.8 µM
same,GI50,[32],8.71 µM
same,GI50,[33],7.59 µM
same,GI50,[34],8.13 µM
same,GI50,[35],7.94 µM
same,GI50,[36],7.59 µM
same,GI50,[37],4.17 µM
same,GI50,[38],8.13 µM
same,GI50,[39],9.12 µM
same,GI50,[40],6.92 µM
same,GI50,[41],5.62 µM
same,GI50,[42],6.46 µM
same,GI50,[43],3.31 µM
same,GI50,[44],0.389 µM
same,GI50,[45],8.13 µM
same,GI50,[46],9.77 µM
same,GI50,[47],8.51 µM
same,GI50,[48],1.82 µM
same,GI50,[49],4.27 µM
same,GI50,[50],6.17 µM
same,GI50,[51],7.94 µM
same,GI50,[52],5.25 µM
same,GI50,[53],7.08 µM
same,GI50,[54],9.12 µM
same,GI50,[55],8.13 µM
same,GI50,[56],6.76 µM
same,GI50,[57],2.69 µM
same,GI50,[58],8.71 µM
same,GI50,[59],1.82 µM
same,GI50,[60],2.19 µM
same,GI50,[61],2.09 µM
same,GI50,[62],9.55 µM
same,GI50,[63],8.91 µM
same,GI50,[64],5.75 µM
